Data set [1] concerns Entamoeba histolytica. Put plainly: Antiamnesic activity against Entamoeba histolytica HM-1:IMSS after 72 hrs by trypan blue exclusion method. The data set is classed as functional, organism-based. In outline:
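Trophozoites grown in TYIS-33 medium and tested by microdilution; amoebae counted by haemocytometer, viability confirmed by trypan blue exclusion. Compounds in DMSO (1 mg/ml stock), two-fold serial dilutions, with medium blanks and untreated controls. After incubation, wells washed in warm 0.9% NaCl, methanol-fixed, eosin-stained, dye released in 0.1 N NaOH, OD 490 nm. IC50 from linear regression of % inhibition versus log dose.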

Data set [2] can be described thus: Safety index, ratio of IC50 for human kidney epithelial cells to IC50 for Entamoeba histolytica HM-1:IMSS.
Data set [3] in a line: Cytotoxicity against human kidney epithelial cells after 44 hrs by MTT assay. The data set is classed as ADME, cell-based. As to conditions: Epithelial cell. For orientation: Tetrazolium dyes change colour on reduction, which living cells bring about.
Data set [4] deals with Entamoeba histolytica. Put plainly: Antiamoebic activity against Entamoeba histolytica HM-1:IMSS after 72 hrs by microdilution method. On the technique in general: Dilution methods test growth across graded concentrations, often in twofold steps.

In data set [1], `Cc1ccc(/C=C/C(=O)c2ccccc2)cc1` displayed a concentration for half-maximal inhibition (IC50) of 2120 nM.
For the molecule `O=C(/C=C/c1ccc(Cl)c(Cl)c1)c1ccccc1`, the selectivity ratio in data set [2] (human kidney epithelial cells) was more than 24.9. In addition, the figures for the half-inhibitory concentration (IC50) in data set [3] and in data set [4] were more than 50000 nM and 2010 nM, respectively.
Consider `CC(C)c1ccccc1/C=C/C(=O)c1ccccc1`, for which the IC50 in data set [1] was 3480 nM; in data set [3], more than 46000 nM. In data set [2] (human kidney epithelial cells), the selectivity ratio was more than 13.2.
For the molecule `O=C(/C=C/c1ccccc1Cl)c1ccccc1`, the selectivity ratio in data set [2] (human kidney epithelial cells) was more than 19.2. In addition, the concentration for half-maximal inhibition (IC50) in data set [3] was more than 50000 nM; in data set [4], 2600 nM.
Turning to `CCc1ccccc1/C=C/C(=O)c1ccccc1`, the IC50 in data set [1] was 1790 nM; in data set [3] it was more than 50000 nM. Further, the selectivity ratio in data set [2] (human kidney epithelial cells) was more than 27.9.
The matching figures for `Cc1ccc(C2CC(c3ccccc3)=NN2C(N)=S)cc1` (stereo not given): 1580 nM, more than 50000 nM and more than 31.7.
As to `Cc1ccc(C2CC(c3ccccc3)=NN2c2nc3nc4ccccc4nc3s2)cc1` (stereo not given), the figures for the half-maximal inhibitory concentration (IC50) in data set [1] (in the assay text read “Antiamoebic” for “Antiamnesic”) and in data set [3] were 300 nM and more than 14000 nM, respectively. For the same molecule, in data set [2] (human kidney epithelial cells), the selectivity ratio was more than 46.4.
Take `Cc1cc(C)c(C2CC(c3ccccc3)=NN2c2nc3nc4ccccc4nc3s2)c(C)c1` (stereo not given): the selectivity ratio in data set [2] (human kidney epithelial cells) was more than 10.8. The results for the IC50 in data set [3] and in data set [4] were more than 35000 nM and 3200 nM, respectively.
Regarding `CCc1ccccc1C1CC(c2ccccc2)=NN1C(N)=S` (stereo not given), the IC50 was 1610 nM in data set [1] and more than 50000 nM in data set [3]. For the same molecule, in data set [2] (human kidney epithelial cells), the selectivity ratio is more than 31.1.
In the case of `CC(C)c1ccccc1C1CC(c2ccccc2)=NN1C(N)=S` (stereo not given), the selectivity ratio in data set [2] (human kidney epithelial cells) is more than 217. Further, the values for the IC50 in data set [3] and in data set [4] were more than 50000 nM and 230 nM, respectively.
For `Clc1cccc(C2CC(c3ccccc3)=NN2c2nc3nc4ccccc4nc3s2)c1Cl` (stereo not given), in that order: more than 56.2, more than 50000 nM and 890 nM.
The matching figures for `Clc1ccccc1C1CC(c2ccccc2)=NN1c1nc2nc3ccccc3nc2s1` (stereo not given): more than 26.3, more than 50000 nM and 1900 nM.
Regarding `c1ccc(C2=NN(c3nc4nc5ccccc5nc4s3)C(c3c[nH]c4ccccc34)C2)cc1` (stereo not given), the 50% inhibitory concentration (IC50) in data set [1] was 1290 nM; in data set [3] it was more than 18000 nM. Moreover, the selectivity ratio in data set [2] (human kidney epithelial cells) is more than 14.
Turning to `CC(C)c1ccccc1C1CC(c2ccccc2)=NN1c1nc2nc3ccccc3nc2s1` (stereo not given), the selectivity ratio in data set [2] (human kidney epithelial cells) is more than 294. Besides, the IC50 in data set [3] was more than 50000 nM; in data set [4], 170 nM.
`O=C(/C=C/c1c[nH]c2ccccc12)c1ccccc1`: the values for the half-maximal inhibitory concentration (IC50) in data set [1] and in data set [3] were 1800 nM and more than 44000 nM, respectively. In addition, in data set [2] (human kidney epithelial cells), the selectivity ratio is more than 24.4.
The matching figures for `NC(=S)N1N=C(c2ccccc2)CC1c1c[nH]c2ccccc12` (stereo not given): 1770 nM, more than 54000 nM and more than 30.5.
For the molecule `NC(=S)N1N=C(c2ccccc2)CC1c1ccccc1Cl` (stereo not given), in data set [2] (human kidney epithelial cells), the selectivity ratio was more than 22.4. The 50% inhibitory concentration (IC50) in data set [3] is more than 50000 nM; in data set [4] it was 2230 nM.
For `Cc1cc(C)c(/C=C/C(=O)c2ccccc2)c(C)c1`, in that order: more than 35.5, more than 50000 nM and 1410 nM.
Regarding `NC(=S)N1N=C(c2ccccc2)CC1c1ccccc1` (stereo not given), the concentration for half-maximal inhibition (IC50) in data set [1] was 1610 nM; in data set [3], more than 50000 nM. In addition, in data set [2] (human kidney epithelial cells), the selectivity ratio was more than 31.1.
In the case of `Cc1cc(C)c(C2CC(c3ccccc3)=NN2C(N)=S)c(C)c1` (stereo not given), in data set [2] (human kidney epithelial cells), the selectivity ratio is more than 11.4. The IC50 was more than 50000 nM in data set [3] and 4370 nM in data set [4].
In the case of `c1ccc(C2=NN(c3nc4nc5ccccc5nc4s3)C(c3ccccc3)C2)cc1` (stereo not given), the half-inhibitory concentration (IC50) in data set [1] is 1490 nM; in data set [3], more than 50000 nM. Also, the selectivity ratio in data set [2] (human kidney epithelial cells) was more than 33.5.
For `CCc1ccccc1C1CC(c2ccccc2)=NN1c1nc2nc3ccccc3nc2s1` (stereo not given), in that order: 1490 nM, more than 50000 nM and more than 33.5.
For `O=C(/C=C/c1ccccc1)c1ccccc1` [CHALCONE], in that order: 1700 nM, more than 50000 nM and more than 29.4.
On to `Cc1ncc([N+](=O)[O-])n1CCO` [METRONIDAZOLE], for which, in data set [2] (epithelial cell), the selectivity ratio was more than 55.6. Besides, the IC50 in data set [3] was more than 100000 nM; in data set [4], 1800 nM.

A word on the IC50: it is the concentration that gives 50% inhibition. A higher IC50 goes with lower potency.

Source of the values: ChEMBL document CHEMBL1138539, “Synthesis of new 2-(5-substituted-3-phenyl-2-pyrazolinyl)-1,3-thiazolino[5,4-b]quinoxaline derivatives and evaluation of their antiamoebic activity” (Eur J Med Chem, 2009).
